# Measurements collected from several papers.
# Target: Tyrosine-protein kinase SYK (SYK, Homo sapiens, UniProt P43405)
Structure (SMILES),read-out,action,method,tested at,quantity,result
O=C(Nc1cnn(-c2csc(C(=O)NC3COC3)c2)c1)Nc1c(F)cccc1Cl,enzyme activity,inhibitor,,5 µM,remaining activity,90.3%
Cn1nc(C(=O)NCc2ccc(C(=O)O)cc2)cc1-c1ccc2[nH]ccc2c1,cell-free assay,,competition with immobilised ligand,0.1 µM,remaining binding,81%
COc1cc2ncnc(Nc3ccc(Oc4ccccc4)cc3C)c2cc1OC,enzyme activity,inhibitor,,1 µM,inhibition,1%
Cc1sc(C(=O)NC2COC2)cc1-n1cc(NC(=O)Nc2c(F)cccc2Cl)cn1,enzyme activity,inhibitor,,10 µM,remaining activity,88.5%
O=C1Nc2ccc(Cl)cc2C1=Cc1cc(Cl)c(O)c(Cl)c1,cell-free assay,,,0.5 µM,remaining signal,93.3%
CC(=O)N1CCC(c2ccc(C(=O)NC3=NCCN3)cc2C(F)(F)F)CC1,cell-free assay,,competition with immobilised ligand,1 µM,remaining binding,100%
Cc1ccc(NC(=O)c2ccc(C)c(C(F)(F)F)c2)cc1C#Cc1nn(C2CCC(O)CC2)c2ncnc(N)c12 (stereo not shown),cell-free assay,,,10 µM,remaining signal,95%
COc1cc(Nc2cnc(C#N)c(O[C@H](C)CN(C)C)n2)ncc1-c1cnn(C)c1,enzyme activity,inhibitor,radiometric,10 µM,remaining activity,63%
Oc1cccc(-c2nc(N3CCOCC3)c3oc4ncccc4c3n2)c1,cell-free assay,,,0.5 µM,remaining signal,94.2%
CN1CC(Oc2cnc(C#N)cc2-c2ccn3nc(NC(=O)C4CC4)cc3c2)C1,enzyme activity,inhibitor,,1 µM,inhibition,1%
CCS(=O)(=O)c1cc2cc(C[C@](O)(CC(C)(C)c3ccc(F)cc3C(N)=O)C(F)(F)F)[nH]c2cn1,cell-free assay,,competition with immobilised ligand,1 µM,remaining binding,100%
O=C(CSc1nc2nccnc2c(=O)n1CCc1ccccc1)Nc1nccs1,enzyme activity,inhibitor,,10 µM,inhibition,7%
COc1cc(/C=C/C(=O)CC(=O)/C=C/c2ccc(O)c(OC)c2)ccc1O,enzyme activity,inhibitor,,1 µM,activity vs control,92%
CC(C)(O)[C@H]1CC[C@H](Nc2ccc3ncc(-c4cccc(C(F)(F)F)c4)n3n2)CC1,enzyme activity,inhibitor,,1 µM,remaining activity,72.3%
Nc1nc(NC2CCCCC2)sc1C(=O)c1ccccc1,enzyme activity,inhibitor,,10 µM,remaining activity,91%
C[C@H](c1ccnc(Nc2nc3ccc(-c4cc(N(C)C)ncn4)cc3[nH]2)c1)N1CCN(C(=O)CC(F)(F)F)CC1,binding,,competition with immobilised ligand,0.1 µM,remaining binding,31%
CC(C)(C)C(=O)c1sc(NC2CCCCC2)nc1N,enzyme activity,inhibitor,,10 µM,remaining activity,111%
Cc1ccc(C(=O)Nc2ccc(CN3CCN(C)CC3)c(C(F)(F)F)c2)cc1C#Cc1cnc2cccnn12,enzyme activity,inhibitor,,23.5 nM,remaining activity,99%
COc1ccc(COc2ccc(Cc3cnc(N)nc3N)cc2OC)cc1,cell-free assay,,,0.5 µM,remaining signal,89%
CC(C)(C)c1nc2c(s1)c1nc(N)ncc1c1ccc(NS(=O)(=O)c3c(F)cccc3F)c(F)c12,enzyme activity,inhibitor,radiometric,1 µM,remaining activity,95%
CS(=O)(=O)N1CCCC(NC(=O)[C@H](CCC2CCCCC2)NC(=O)c2ccc(CNc3ncnc4c3nnn4-c3ccccc3)cc2)C1 (stereo partly shown),cell-free assay,,competition with immobilised ligand,0.1 µM,remaining binding,88%
Cc1ccc(Nc2nccc(N(C)c3ccc4c(C)n(C)nc4c3)n2)cc1S(N)(=O)=O,enzyme activity,inhibitor,,10 µM,inhibition,88%
CN(C)C1CCN(CC#Cc2nn(C3CCCC3)c3nc(NCc4ccccc4)ncc23)C1 (stereo not shown),enzyme activity,inhibitor,FRET,10 µM,inhibition,-1%
Cc1c(C(=O)O)cc(-c2ccc(C3CCNCC3)cc2)c2ccc(-c3ccc(C(F)(F)F)cc3)cc12,cell-free assay,,competition with immobilised ligand,1 µM,remaining binding,100%
FC(F)(F)Oc1cccc(-c2cnc3ccc(-c4ccncc4)nn23)c1,enzyme activity,inhibitor,radiometric,1 µM,activity vs control,72%
Cc1cnc(NC2CCOCC2)nc1-n1cnc(C(=O)NC(CN)c2cc(F)cc(Cl)c2)c1 (stereo not shown),enzyme activity,inhibitor,radiometric,1 µM,remaining activity,94%
O=C(N1CCS(=O)(=O)CC1)N1C[C@H](c2ccc(OC(F)(F)F)cc2)C[C@H](c2nc(C3CC3)no2)C1,cell-free assay,,competition with immobilised ligand,1 µM,remaining binding,100%
CNc1cccc2cc(C(=O)Nc3ccc(C(=O)O)cc3)c(=O)[nH]c12,enzyme activity,inhibitor,,10 µM,inhibition,4%
Cn1c(=O)n(-c2ccc(C(C)(C)C#N)cc2)c2c3cc(-c4cnc5ccccc5c4)ccc3ncc21,enzyme activity,inhibitor,,10 µM,remaining activity,72%
CC(C)CC(=O)N1CCc2nc(-c3ccc(Br)cc3)nc(N(C)Cc3ccccc3)c2C1,cell-free assay,,competition with immobilised ligand,0.1 µM,remaining binding,100%
CNC(=O)c1cc(Oc2ccc(NC(=O)Nc3ccc(Cl)c(C(F)(F)F)c3)cc2)ccn1,enzyme activity,inhibitor,,10 µM,inhibition,-6%
